Peptide text beside a SMILES is read from it.
Tests used:
integrin αvβ3 [1] = target: integrin αvβ3 (Homo sapiens, UniProt P05106+P06756); test: Determination of the dissociation constant by ELISA; assay type: binding
In short: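 Solution-phase ELISA after Friguet. Integrin αvβ3 (serial, 0.5–32 nM) was equilibrated with test peptide (0.5 nM) for 4 hrs at 37°C. The mixture was moved to wells precoated with anti-integrin αvβ3 antibody (1:50) for 1 hr at room temperature, washed, and bound complexes detected by ELISA. Absorbance was taken without receptor (A0) and at each receptor concentration (A). Run in triplicate; Kd from one-site specific binding nonlinear regression.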

hCMEC/D3 cells [2] = test: Cell proliferation assay; assay type: cell-based, human; details: 48 hr incubation, MTT, 570 nm, p > 0.05
hCMEC/D3 cells [3] = test: Tube formation assay on Matrigel; assay type: cell-based, human; details: VEGF 10 ng/mL, positive control, 12 hr
integrin αvβ3 [4] = target: integrin αvβ3 (UniProt P06756); test: ELISA
Sequence of integrin αvβ3 (UniProt P06756) (P06756 31-1048, chain 1 of 2): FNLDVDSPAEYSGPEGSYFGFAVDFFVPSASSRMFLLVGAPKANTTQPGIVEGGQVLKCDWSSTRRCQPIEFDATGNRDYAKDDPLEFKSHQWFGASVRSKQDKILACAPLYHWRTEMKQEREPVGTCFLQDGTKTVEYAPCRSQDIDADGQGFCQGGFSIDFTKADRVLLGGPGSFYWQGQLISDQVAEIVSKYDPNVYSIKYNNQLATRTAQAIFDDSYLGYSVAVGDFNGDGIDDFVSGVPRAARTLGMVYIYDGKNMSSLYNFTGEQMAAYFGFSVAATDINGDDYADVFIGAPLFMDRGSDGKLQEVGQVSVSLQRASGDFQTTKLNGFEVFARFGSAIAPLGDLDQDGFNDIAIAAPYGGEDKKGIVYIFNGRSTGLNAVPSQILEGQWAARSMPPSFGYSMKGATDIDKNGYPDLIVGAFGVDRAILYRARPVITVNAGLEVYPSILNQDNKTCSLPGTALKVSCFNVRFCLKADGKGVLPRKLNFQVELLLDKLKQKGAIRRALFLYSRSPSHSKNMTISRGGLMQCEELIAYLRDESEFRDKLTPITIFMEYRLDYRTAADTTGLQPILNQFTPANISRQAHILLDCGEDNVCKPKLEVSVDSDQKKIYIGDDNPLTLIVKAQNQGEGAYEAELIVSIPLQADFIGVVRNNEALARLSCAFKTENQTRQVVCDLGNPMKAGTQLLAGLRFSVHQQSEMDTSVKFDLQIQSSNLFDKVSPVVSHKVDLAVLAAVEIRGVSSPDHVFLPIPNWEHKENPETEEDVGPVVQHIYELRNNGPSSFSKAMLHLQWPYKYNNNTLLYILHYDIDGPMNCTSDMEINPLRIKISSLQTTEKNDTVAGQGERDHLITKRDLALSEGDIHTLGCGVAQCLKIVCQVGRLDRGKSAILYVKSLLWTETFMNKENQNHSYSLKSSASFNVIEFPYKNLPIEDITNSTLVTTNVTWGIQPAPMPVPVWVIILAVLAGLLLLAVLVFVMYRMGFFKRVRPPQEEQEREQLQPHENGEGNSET
Sequence of integrin αvβ3 (UniProt P06756) (P05106 27-788, chain 2 of 2, further chain): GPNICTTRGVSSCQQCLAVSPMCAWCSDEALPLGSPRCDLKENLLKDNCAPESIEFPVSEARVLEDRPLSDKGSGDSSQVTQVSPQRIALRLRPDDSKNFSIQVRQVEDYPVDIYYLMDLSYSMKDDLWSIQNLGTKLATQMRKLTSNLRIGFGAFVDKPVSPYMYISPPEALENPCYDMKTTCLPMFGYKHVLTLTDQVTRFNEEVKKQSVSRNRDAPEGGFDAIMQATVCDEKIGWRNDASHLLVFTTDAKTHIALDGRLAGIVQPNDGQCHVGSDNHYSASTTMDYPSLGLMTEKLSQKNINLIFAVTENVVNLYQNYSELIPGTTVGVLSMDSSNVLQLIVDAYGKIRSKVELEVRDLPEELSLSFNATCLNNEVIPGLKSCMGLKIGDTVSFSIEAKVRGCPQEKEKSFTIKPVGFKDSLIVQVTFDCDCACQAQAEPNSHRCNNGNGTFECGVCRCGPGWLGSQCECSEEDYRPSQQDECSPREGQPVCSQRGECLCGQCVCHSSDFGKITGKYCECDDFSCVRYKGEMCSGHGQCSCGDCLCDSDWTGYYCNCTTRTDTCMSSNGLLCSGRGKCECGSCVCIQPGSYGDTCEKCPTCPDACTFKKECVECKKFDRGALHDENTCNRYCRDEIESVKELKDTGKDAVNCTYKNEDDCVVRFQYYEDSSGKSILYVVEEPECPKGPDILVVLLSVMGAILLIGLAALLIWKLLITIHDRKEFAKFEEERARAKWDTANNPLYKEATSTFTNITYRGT

Sequence of integrin αvβ3 (Homo sapiens, UniProt P05106+P06756) (P06756 31-1048): as the sequence (P06756 31-1048, chain 1 of 2) above
Sequence of integrin αvβ3 (Homo sapiens, UniProt P05106+P06756) (P05106 27-788): as the sequence (P05106 27-788, chain 2 of 2, further chain) above

Q: `N=C(N)NCCC[C@H](NC(=O)[C@@H]1CCCN1C(=O)[C@H](Cc1c[nH]c2ccccc12)NC(=O)[C@H](CCCNC(=N)N)NC(=O)[C@H](Cc1ccccc1)NC(=O)[C@H](CC(=O)O)NC(=O)CNC(=O)[C@@H](N)CCCNC(=N)N)C(=O)O` [GCPF] (H-RGDFRWPR-OH) was tested. Which Kd (integrin αvβ3 [1]) did it give?
A: Its Kd is 2.41 ± 0.455 nM.

Q: What about the proliferation inhibition rate (hCMEC/D3 cells [2]; 1 μg/mL) of the same molecule?
A: Its proliferation inhibition rate is 0.15%.

Q: And the proliferation inhibition rate (hCMEC/D3 cells [2]; 10 μg/mL)?
A: Its proliferation inhibition rate is 13.49%.

Q: What about the proliferation inhibition rate (hCMEC/D3 cells [2]; 100 μg/mL) of the same molecule?
A: The proliferation inhibition rate was 3.90%.

Q: What about the proliferation inhibition rate (hCMEC/D3 cells [2]; 1000 μg/mL) of the same molecule?
A: Its proliferation inhibition rate is 1.98%.

Q: With VEGF as the molecule, how does the “tube formation, result in words” value (hCMEC/D3 cells [3]) read?
A: The value was “the tube-like structures were developed from clear elongated cell bodies, which connected to form a polygon network”.

B1: GCPF peptide (peptide)
peptide: RGDFRWPR
Q: Which Kd (integrin αvβ3 [4]) does the source give for B1 here?
A: Its Kd is 2.41 nM.

Reference: PMC6815762 (Drug Design, Development and Therapy, 2019)
